Compound activity: PubChem BioAssay, Sanford-Burnham Center for Chemical Genomics
Only some compounds are listed: those with a hit (about 0.79% of all), similar ones and a draw of the others.
hIAP block: human IAP inhibitors, primary screen, biochemical, luminescence, uHTS. 330,000 compounds, 0.12% hits. purified IAP, CDP-Star luminescence, 30 min. inhibition, % at 10 µM. Intestinal-type alkaline phosphatase (Homo sapiens), P09923;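 active = inhibition reaching a set limit with compound at 10 µM in the primary screen, cut at about 35% in these data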;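 note: plate controls were DMSO wells with enzyme for no effect and no-enzyme buffer wells for full effect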
Target sequence (P09923 whole entry, looked up): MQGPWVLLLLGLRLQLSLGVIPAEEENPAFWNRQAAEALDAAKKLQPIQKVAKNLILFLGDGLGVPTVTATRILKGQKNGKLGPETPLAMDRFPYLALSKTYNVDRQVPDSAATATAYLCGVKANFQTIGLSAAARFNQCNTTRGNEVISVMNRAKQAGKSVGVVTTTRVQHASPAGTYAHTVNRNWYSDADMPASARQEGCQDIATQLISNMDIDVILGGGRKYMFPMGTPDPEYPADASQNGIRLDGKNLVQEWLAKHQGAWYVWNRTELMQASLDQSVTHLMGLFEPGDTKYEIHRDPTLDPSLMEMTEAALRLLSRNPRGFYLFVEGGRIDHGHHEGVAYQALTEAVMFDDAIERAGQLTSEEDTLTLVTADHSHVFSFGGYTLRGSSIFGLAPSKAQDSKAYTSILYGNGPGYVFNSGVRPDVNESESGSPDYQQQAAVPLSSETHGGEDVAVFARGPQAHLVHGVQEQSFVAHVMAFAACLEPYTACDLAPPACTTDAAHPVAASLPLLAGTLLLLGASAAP
bIAP inhibitor: bovine intestinal alkaline phosphatase inhibitors, primary screen, selectivity assay for TNAP inhibitor project, biochemical, bovine IAP, CDP-star luminescence; alkaline phosphatase, intestinal [Bos taurus]; purified bovine IAP, 30 min; inhibition, % at 20 µM; 190,000 tested, under 10 active;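 active = over 50% inhibition of intestinal alkaline phosphatase at 20 µM in the single-dose screen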
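Assay system: bovine IAP enzyme; medium: DEA buffer 100 mM, pH 9.8, with MgCl2 1.0 mM, ZnCl2 0.02 mM; doses: 20 µM single dose; incubation: enzyme reaction for 30 min at room temperature; detection: CDP-star luminescence signal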
mIAP inh: inhibitors of mouse IAP, primary screen, biochemical, luminescence, uHTS; 330,000 compounds, 0.2% hits; AID 2806, 2010; inhibition, % at 10 µM; purified mouse IAP, CDP-Star luminescence, 30 min;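 active = inhibition of at least 40% at 10 µM in the primary screen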;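 note: plate controls were DMSO with enzyme for no effect and no enzyme wells for full effect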
hIAP activ: human IAP activators, primary screen, biochemical, luminescence, uHTS; Intestinal-type alkaline phosphatase (Homo sapiens), P09923; purified human IAP, CDP-Star luminescence, 30 min; hits give high values; 1 = vehicle-only enzyme, 0 = enzyme-free background; activation factor at 10 µM; 330,000 compounds, 0.16% hits; AID 2524, 2010;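 active = activation factor of the enzyme at least 2-fold when tested at 20 µM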
mIAP act: activators of mouse IAP, primary screen, biochemical, luminescence, uHTS; muIAP, CDP-Star luminescence, 30 min; hits give high values; 1 = vehicle-only enzyme signal, 0 = enzyme-free wells; activation factor at 10 µM; 330,000 compounds, 0.24% hits; AID 2805, 2010;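 active = activation factor of at least 2 at 20 µM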
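System: Mouse IAP enzyme | Also added: CDP-Star substrate | Dosing: Compounds dispensed in DMSO | Schedule: 30 min enzyme-substrate-compound incubation at room temperature | Technique: Chemiluminescence readout | Control set: DMSO-only wells and no-enzyme negative control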
bIAP activator: bovine intestinal alkaline phosphatase activators, primary screen, biochemical, bovine IAP, CDP-star luminescence; alkaline phosphatase, intestinal [Bos taurus]; purified bovine IAP, 30 min; hits give high values; fold of DMSO-control signal, blank-subtracted; activation factor at 20 µM; 200,000 compounds, 0.17% hits;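 active = activation factor of 2 or more at 20 µM, a signal rise over negative controls twice the positive control's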
hIAP act conf: human IAP activators, confirmation, biochemical, luminescence, single concentration, uHTS hits. AID 434926, 2010. purified IAP, CDP-Star luminescence, 30 min; hits give low values. activation (%Activity, negative = activation), % at 8.3 µM. 880 compounds, 10% hits. shares compounds with hIAP activ;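 active = at least twofold enzyme activation in any of six single-dose repeats, which the averaged readout prints as negative percent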
mIAP inh conf: inhibitors of mouse IAP, confirmation, biochemical, luminescence, single concentration; shares compounds with mIAP inh; purified mouse IAP, CDP-Star luminescence, 30 min; inhibition, % at 10 µM; 11,000 compounds, 4.7% hits; AID 434971, 2010;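 active = inhibition of at least 40% at 10 µM in either of the two replicates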;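 note: plate controls were DMSO wells with enzyme for no effect and buffer wells lacking enzyme for full effect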
Starred values were filed as active, the others as inactive; i = inactive; nt = no result given.

SMILES	hIAP block	bIAP inhibitor	mIAP inh	hIAP activ	mIAP act	bIAP activator	mIAP inh conf	others
Cc1ccc(N2C(=O)NC(=O)/C(=C\C=C\c3ccco3)C2=O)cc1	-2	nt	36	1	0.64	nt	nt
O=C(CCc1nnc2ccc(NCc3ccccc3Cl)nn12)N1CCC2(CC1)OCCO2	-2	nt	-4	1	1	nt	nt
O=c1[nH]c(=O)n(Cc2ccco2)c(O)c1C=NCc1cccs1	2	13	10	0.98	0.9	0.9	nt
COc1ccc(OC)c(N2C(=O)/C(=C/c3ccco3)C(=O)NC2=S)c1	4	nt	42*	0.96	0.58	nt	58*
COc1cc(C(=O)OC2C[C@H]3CC[C@@H](C2)N3)ccc1O (some centres undefined)	-2	nt	-15	1	1.1	nt	nt
Clc1ccc(C(c2ccc(Cl)cc2)n2cc[n+](CC(OCc3ccc(Cl)cc3Cl)c3ccc(Cl)cc3Cl)c2)cc1 (centres undefined)	-28	nt	i	1.3	17*	nt	i
C=CCN1C(=O)/C(=C/c2ccc(Br)s2)C(=O)NC1=S	-11	nt	43*	1.1	0.57	nt	53*
Cc1ccc(-n2nc(C)cc2NC(=O)COc2cc(C)cc3oc(=O)c4c(c23)CCC4)cc1	7	10	-7	0.93	1.1	0.9	nt
COc1ccc(C(=O)Oc2cccc3cccnc23)cc1S(=O)(=O)N1CCOCC1	-28	-53	8	1.3	0.93	1.5	nt
CCOC(=O)N(C)c1ccc(C(O)(C(=O)OC)C(F)(F)F)cc1 (centres undefined)	-9	-106	-5	1.1	1.1	2.1*	nt
O=C1NC(=O)N(c2ccccc2)C(=O)/C1=C/C=C/c1ccco1	0	nt	28	1	0.72	nt	nt
O=C1NC(=O)N(c2ccc3c(c2)OCO3)C(=O)/C1=C/c1cccs1	6	3	72*	0.94	0.28	1	76*
Oc1ccc(C[C@H]2NCCc3cc(O)c(O)cc32)cc1O	17	nt	63*	0.83	0.37	nt	76*
O=C1NC(=S)N(c2ccc(F)cc2)C(=O)/C1=C/c1ccco1	10	nt	47*	0.91	0.53	nt	60*
c1ccc2[nH]c(CCNC3CCCCC3)nc2c1	2	-120	4	0.98	0.96	2.2*	nt
O=c1[nH]c(=O)n(-c2ccc(Br)cc2)c(O)c1C=NC(CO)(CO)CO	50*	nt	-6	0.5	1.1	nt	nt	hIAP act conf=2
CN1CC(C(=O)c2ccc(Cl)cc2)C(c2ccccc2F)C1 (centres undefined)	-7	0	42*	1.1	0.58	1	nt
N#Cc1c(/N=C/c2c(O)n(Cc3ccco3)c(=O)[nH]c2=O)sc2c1CCCC2	9	0	64*	0.91	0.36	1	72*
COc1ccc(CNC(=O)CCC(=O)N2C[C@H]3C[C@H](C2)c2cccc(=O)n2C3)cc1	23	nt	18	0.77	0.82	nt	nt
COc1ccc(C(=O)C2CN(C)CC2c2ccc(Cl)cc2)cc1 (centres undefined)	-2	4	-6	1	1.1	1	nt
CN1C(=O)/C(=C/C=C/c2ccco2)C(=O)NC1=S	6	nt	66*	0.94	0.34	nt	62*
CCCCOc1ccc(CN2CCN(CCO)CC2)cc1	37*	1	3	0.63	0.97	1	nt	hIAP act conf=-22
CCCCCCOc1ccc(CN2CCN(CCO)CC2)cc1	5	-6	2	0.95	0.98	1.1	nt
Cc1cccc(N2C(=O)NC(=O)/C(=C\C=C\c3ccco3)C2=O)c1	2	nt	45*	0.98	0.55	nt	53*
O=C1NC(=O)N(Cc2ccccc2)C(=O)/C1=C\C=C\c1ccco1	-9	5	37	1.1	0.63	1	nt
SMILES	hIAP block	bIAP inhibitor	mIAP inh	hIAP activ	mIAP act	bIAP activator	mIAP inh conf	others
C[C@]12CCC(=O)C=C1CC[C@@H]1C2[C@H](O)C[C@]2(C)C(=O)CCC12 (some centres undefined)	-14	nt	0	1.1	1	nt	nt
O=c1[nH]c(=S)n(Cc2ccco2)c(O)c1C=NCc1cccs1	-6	-12	61*	1.1	0.39	1.1	nt
Cc1ccc(N2C(=O)/C(=C/c3ccc(CN(CCC#N)S(C)(=O)=O)o3)C(=O)NC2=S)cc1C	9	-7	43*	0.91	0.57	1.1	46*
O=C1NC(=O)N(c2ccc3c(c2)OCO3)C(=O)/C1=C/c1ccc(N2CCCC2)o1	29	4	56*	0.71	0.45	1	nt
CC(O)(CS(=O)(=O)c1cccc(C(F)(F)F)c1)C(=O)Nc1ccc(C(F)(F)F)cc1 (centres undefined)	-3	-3	4	1	0.96	1	nt
CCN1C(=O)/C(=C\c2ccc([N+](=O)[O-])s2)C(=O)NC1=S	nt	46	nt	nt	nt	0.5	nt
CCS(=O)(=O)Nc1cccc(C(=C2CCCCC2)c2cnc[nH]2)c1	26	nt	2	0.74	0.97	nt	nt
CC(=O)OC1(c2ccccc2)CCN(C2CCCCC2)CC1C (centres undefined)	11	-10	11	0.89	0.89	1.1	nt
O=C1NC(=O)N(Cc2ccco2)C(=O)/C1=C/C=C/c1ccco1	4	nt	72*	0.96	0.28	nt	75*
COC(=O)C1=C(c2ccc(C(C)=O)cc2)C[C@@H]2CC[C@H]1N2C(=O)NCCOc1ccccc1Cl	-4	nt	3	1	0.97	nt	nt
